Activity calls are given as the source filed them. The calls are words filed in the database; no cut-off is given here.
Assays:
[1] = target: T1, Peroxisome proliferator-activated receptor alpha (Homo sapiens) (UniProt Q07869); assay: Agonist activity at human GAL4-fused PPARalpha ligand binding domain expressed in HepG2 cells after 20 hrs by luciferase reporter gene transactivation assay relative to WY14643; format: cell-based
T1 sequence (whole entry): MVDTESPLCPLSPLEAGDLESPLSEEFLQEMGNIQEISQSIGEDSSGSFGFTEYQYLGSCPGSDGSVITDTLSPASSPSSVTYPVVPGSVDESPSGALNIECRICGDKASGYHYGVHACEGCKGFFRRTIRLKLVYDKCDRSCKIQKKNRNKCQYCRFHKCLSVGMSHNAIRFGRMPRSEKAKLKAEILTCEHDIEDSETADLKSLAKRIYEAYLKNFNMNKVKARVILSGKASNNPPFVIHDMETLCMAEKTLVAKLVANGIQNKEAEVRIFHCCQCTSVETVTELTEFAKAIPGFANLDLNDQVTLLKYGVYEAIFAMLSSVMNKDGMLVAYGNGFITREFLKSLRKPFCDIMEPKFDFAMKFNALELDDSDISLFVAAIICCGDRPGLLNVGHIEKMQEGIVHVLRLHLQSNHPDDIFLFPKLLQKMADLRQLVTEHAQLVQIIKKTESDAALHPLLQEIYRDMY
Procedure, shortened: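 GAL4-human PPARα LBD chimera (30 ng) with Gal5-TK luciferase reporter (100 ng) and pCMVβgal (250 ng), calcium-phosphate transfected into HepG2 (MEM, 10% FBS) seeded 10⁵ cells/well. Ligands added 4 h post-transfection for 20 h, in triplicate. Luciferase read in cell extracts, normalised to β-galactosidase activity. Experiments repeated at least twice.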

[2] = target: T2, Peroxisome proliferator-activated receptor gamma (Homo sapiens, UniProt P37231); assay: Binding affinity to PPARgamma ligand binding domain by isothermal titration calorimetry
T2 sequence (P37231 whole entry): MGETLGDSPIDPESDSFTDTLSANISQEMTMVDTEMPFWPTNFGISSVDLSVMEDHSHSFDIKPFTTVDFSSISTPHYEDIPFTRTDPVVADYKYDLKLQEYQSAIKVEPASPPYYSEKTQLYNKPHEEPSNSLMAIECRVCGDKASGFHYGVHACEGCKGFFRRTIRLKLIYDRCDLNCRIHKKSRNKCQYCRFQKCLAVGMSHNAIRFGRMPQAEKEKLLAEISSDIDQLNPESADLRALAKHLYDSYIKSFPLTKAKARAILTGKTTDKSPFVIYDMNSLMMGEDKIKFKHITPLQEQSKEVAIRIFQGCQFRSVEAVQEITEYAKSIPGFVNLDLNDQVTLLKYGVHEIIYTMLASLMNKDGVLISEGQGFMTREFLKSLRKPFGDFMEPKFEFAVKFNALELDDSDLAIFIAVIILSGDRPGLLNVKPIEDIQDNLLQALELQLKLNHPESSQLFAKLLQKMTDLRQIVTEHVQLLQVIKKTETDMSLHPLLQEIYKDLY

[3] = target: T2, Peroxisome proliferator-activated receptor gamma; assay: Agonist activity at human GAL4-fused PPARgamma ligand binding domain expressed in HepG2 cells after 20 hrs by luciferase reporter gene transactivation assay; format: cell-based
[4] = target: T3, Peroxisome proliferator-activated receptor delta (Homo sapiens, UniProt Q03181); assay: Agonist activity at human GAL4-fused PPARdelta ligand binding domain expressed in COS-1 cells after 20 hrs by luciferase reporter gene transactivation assay; format: cell-based
T3 sequence (Q03181 whole entry): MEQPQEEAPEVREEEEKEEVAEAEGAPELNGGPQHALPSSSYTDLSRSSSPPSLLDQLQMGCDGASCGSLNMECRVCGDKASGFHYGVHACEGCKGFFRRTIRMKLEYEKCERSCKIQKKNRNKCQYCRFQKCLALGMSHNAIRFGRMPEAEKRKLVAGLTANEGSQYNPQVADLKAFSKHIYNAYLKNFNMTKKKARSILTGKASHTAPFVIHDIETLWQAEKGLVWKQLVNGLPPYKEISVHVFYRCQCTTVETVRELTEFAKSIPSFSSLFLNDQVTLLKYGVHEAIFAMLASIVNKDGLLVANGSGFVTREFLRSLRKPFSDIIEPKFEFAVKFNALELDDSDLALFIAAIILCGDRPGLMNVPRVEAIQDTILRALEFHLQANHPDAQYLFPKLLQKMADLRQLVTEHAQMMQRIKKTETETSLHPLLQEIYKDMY

[5] = target: T4, Peroxisome proliferator-activated receptor alpha (Homo sapiens, UniProt Q07869); assay: Agonist activity at human GAL4-fused PPARalpha ligand binding domain expressed in HepG2 cells after 20 hrs by luciferase reporter gene transactivation assay; format: cell-based
T4 sequence (Q07869 whole entry): T1 sequence (whole entry)
Procedure, shortened: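 HepG2 cells in MEM with 10% heat-inactivated FBS, seeded at 10⁵ cells/well and transfected after 24 h by calcium phosphate. Plasmids: Gal4-PPARα LBD (30 ng), pGal5TKpGL3 luciferase reporter (100 ng) and pCMVβgal (250 ng). Ligands added 4 h post-transfection, for 20 h, in triplicate. Luciferase read in cell extracts, with β-galactosidase activity measured alongside; experiments repeated at least twice.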

[6] = Solubility of the compound in HEPES buffer; format: physicochemical
[7] = target: T5, Peroxisome proliferator-activated receptor gamma (Homo sapiens) (UniProt P37231); conditions: BL21-DE3
T5 sequence (whole entry): T2 sequence (P37231 whole entry)

HT-29 [8] = assay: Antitumor activity against human HT-29 cells assessed as inhibition of cell proliferation after 1 day by MTT assay; format: functional, cell-based; conditions: HT-29, 24 h
Procedure, shortened: (§1)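 MTT assay with 10,000 cells/well seeded on day 1. Ligands added on day 2 at 1, 5, 10, 50 and 100 μM, from 20 mM DMSO stocks, for 1 or 2 days. Six replicate wells per drug, untreated control column. IC50 is the concentration giving 0.5 fraction affected versus untreated controls, taken from dose–effect curves. Each experiment in triplicate.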

HCT-15 [9] = assay: Antitumor activity against human HCT15 cells assessed as inhibition of cell proliferation after 2 days by MTT assay; format: functional, cell-based; conditions: HCT-15, 48 h; procedure, shortened: as §1
HT-29 [10] = assay: Induction of apoptosis in human HT-29 cells at IC50 by Annexin V-FITC/propidium iodide staining based flow cytometry; format: functional, cell-based; conditions: TDE = time-dependent effect
LoVo [11] = assay: Antitumor activity against human LoVo cells assessed as inhibition of cell proliferation after 1 day by MTT assay; format: functional, cell-based; conditions: 24 h; procedure, shortened: as §1
HT-29 [12] = assay: Antitumor activity against human HT-29 cells assessed as inhibition of cell proliferation after 2 days by MTT assay; format: functional, cell-based; conditions: HT-29, 48 h; procedure, shortened: as §1
HCT-15 [13] = assay: Antitumor activity against human HCT15 cells assessed as inhibition of cell proliferation after 1 day by MTT assay; format: functional, cell-based; conditions: HCT-15, 24 h; procedure, shortened: as §1
LoVo [14] = assay: Antitumor activity against human LoVo cells assessed as inhibition of cell proliferation after 2 days by MTT assay; format: functional, cell-based; conditions: 48 h; procedure, shortened: as §1
Mus musculus [15] = assay: Reduction of visceral fat weight in high fat diet fed-induced obesity and insulin resistance C57Bl/6J mouse model at 10 mg/kg/day, po administered once daily for 2 weeks measured on day 12 by in vivo magnetic resonance imaging analysis; format: functional, organism-based
Procedure, shortened: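 Mice fed a high-fat diet for 16 weeks were gavaged daily for 2 weeks in 0.5% hypromellose. Under 1% isoflurane they were scanned at 4.7 T with sixteen 1 mm axial T1-weighted slices from kidneys to bladder. Visceral fat was expressed as percentage of total image area, 3 mice per group.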

Mus musculus [16] = assay: Reduction of body weight in high fat diet fed-induced obesity and insulin resistance C57Bl/6J mouse model at 10 mg/kg/day, po administered once daily for 2 weeks relative to control; format: functional
Procedure, shortened: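 Male C57Bl/6J mice, 6 weeks old, on high-fat diet for 16 weeks. Then dosed once daily for 2 weeks by oral gavage in 0.5% hypromellose; doses chosen in a preliminary dose-finding study. Body weight measured at end of treatment versus HFD controls, 6 mice per group.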

Mus musculus [17] = assay: Induction of PPARalpha-mediated upregulation of Acadm mRNA expression in liver of high fat diet fed-induced obesity and insulin resistance C57Bl/6J mouse model at 100 mg/kg/day, po administered once daily for 2 weeks by real time qPCR analysis; format: functional, organism-based
Procedure, shortened: (§2)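 Livers came from mice fed a high-fat diet for 16 weeks, then gavaged once daily for 2 weeks in 0.5% hypromellose, and were snap-frozen at sacrifice. Total RNA was extracted with Trizol and cleaned up on RNeasy columns. 1 μg RNA was used for mRNA quantitation.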

Mus musculus [18] = assay: Induction of PPARalpha-mediated upregulation of Acadl mRNA expression in liver of high fat diet fed-induced obesity and insulin resistance C57Bl/6J mouse model at 100 mg/kg/day, po administered once daily for 2 weeks by real time qPCR analysis; format: functional, organism-based; procedure, shortened: as §2
Mus musculus [19] = assay: Induction of PPARalpha-mediated upregulation of Acox1 mRNA expression in liver of high fat diet fed-induced obesity and insulin resistance C57Bl/6J mouse model at 100 mg/kg/day, po administered once daily for 2 weeks by real time qPCR analysis; format: functional, organism-based; procedure, shortened: as §2
Mus musculus [20] = assay: Increase in liver weight in high fat diet fed-induced obesity and insulin resistance C57Bl/6J mouse model at 100 mg/kg/day, po administered once daily for 2 weeks; format: functional, organism-based

Structure (SMILES)	Emax [1]	Kd [2] [nM]	EC50 ([3]; read-out: EC50) [nM]	EC50 ([4]; read-out: EC50) [nM]	EC50 ([5]; read-out: EC50) [nM]	EC50 ([5]; hepg2)	other results
CCCCCCCN(CCc1ccc(OCC(=O)O)cc1)c1nc2ccccc2o1	87%	7700	800	570	122		
CCCCCCCN(CCc1ccc(O[C@H](Cc2ccccc2)C(=O)O)cc1)c1nc2ccccc2o1.NC1CCCCC1			2700		1720		solubility [6]: Insoluble; EC50 ([4]; cos-1): Not Active
CCCCCCCN(CCc1ccc(O[C@@H](C)C(=O)O)cc1)c1nc2ccccc2o1	78%	3300	2300	850	620		deltaT [7]: 2 °C
Cc1cccc(Nc2cc(Cl)nc(SCC(=O)O)n2)c1C [PIRINIXIC ACID]							EC50 ([3]; hepg2): Not Active
CCCCCCCN(CCc1ccc(O[C@H](C)C(=O)O)cc1)c1nc2ccccc2o1	93%	1500	150	130	25		deltaT [7]: 2 °C
CCCCCCCN(CCc1ccc(O[C@@H](Cc2ccccc2)C(=O)O)cc1)c1nc2ccccc2o1.NC1CCCCC1			1700			Not Active	solubility [6]: Insoluble; EC50 ([4]; cos-1): Not Active
CCCc1c(OCCCOc2ccc(OCC(=O)O)cc2)ccc(C(C)=O)c1O				21		Not Active	EC50 ([3]; hepg2): Not Active
Cc1c(C)c2c(c(C)c1O)CCC(C)(COc1ccc(CC3SC(=O)NC3=O)cc1)O2 (centres undefined) [TROGLITAZONE]							IC50 (HT-29 [8]): > 100000 nM; IC50 (HCT-15 [9]): 50900 nM; Activity (HT-29 [10]): tde; IC50 (LoVo [11]): > 100000 nM; IC50 (HT-29 [12]): 50000 nM; IC50 (HCT-15 [13]): > 100000 nM; IC50 (LoVo [14]): 65000 nM
CN(CCOc1ccc(CC2SC(=O)NC2=O)cc1)c1ccccn1 (centres undefined) [ROSIGLITAZONE]	inactive					Not Active	inhibition (Mus musculus [15]): inactive; inhibition (Mus musculus [16]): inactive
CC(C)OC(=O)C(C)(C)Oc1ccc(C(=O)c2ccc(Cl)cc2)cc1							Activity (Mus musculus [17]): Active; Activity (Mus musculus [18]): Active; Activity (Mus musculus [19]): Active; Activity (Mus musculus [20]): Active

Reference: ChEMBL document CHEMBL2202967, “Synthesis, characterization and biological evaluation of ureidofibrate-like derivatives endowed with peroxisome proliferator-activated receptor activity” (J Med Chem, 2012)
